Source: ChEMBL document CHEMBL1944638, “Quinol derivatives as potential trypanocidal agents” (Bioorg Med Chem, 2012)

How the values were obtained:
Trypanosoma brucei = experiment: Antitrypanosomal activity against blood stream form of Trypanosoma brucei after 69 hrs by resazurin-based fluorescence assay; format: functional, organism-based
How it was run: (§1)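 96-well HTS whole-cell assay against bloodstream-form T. brucei and human MRC5 cells. EC50 values are the arithmetic mean of independent determinations, with SD and number of repeats. Species selectivity is EC50 (MRC5)/EC50 (T. brucei).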

MRC5 = experiment: Cytotoxicity against human MRC5 cells after 3 days by resazurin-based fluorescence assay; format: cell-based; conditions: MRC5, 72 h; how it was run: as §1
[1] = Selectivity ratio of EC50 for human MRC5 cells to EC50 for blood stream form of Trypanosoma brucei; format: ADME, cell-based; conditions: read-out: Ratio EC50
How it was run: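 Ratio of EC50 in human MRC5 cells over EC50 in bloodstream-form T. brucei, both from 96-well HTS whole-cell assays. Each EC50 is the arithmetic mean of independent determinations, reported with SD and number of repeats.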

SMILES | EC50 (Trypanosoma brucei) [nM] | EC50 (MRC5) [nM] | selectivity ratio [1]
O=C1C=CC(O)(c2ccccc2)C=C1 | 750 | 1700 | 2
O=C1C=CC(O)(c2nc3ccccc3s2)C(Cl)=C1 (configuration not stated) |  |  | 1
O=C1C=CC(O)(c2nc3ccccc3s2)C=C1 | 77 | 180 | 2
O=C1C=CC(O)(c2cc3ccccc3n2S(=O)(=O)c2ccccc2)C=C1 | 53 | 110 | 2
COc1ccc(-n2cc(C3(O)C=CC(=O)C=C3)nn2)cc1 | 130 | 310 | 2
Nc1nc(N)nc(NCCCOC(=O)CCc2ccc(S(=O)(=O)n3c(C4(O)C=CC(=O)C=C4)cc4ccccc43)cc2)n1 |  |  | 2.7
C#CC1(O)C=CC(=O)C=C1 |  |  | 1
O=C1C=CC(O)(C#Cc2ccc(CC(=O)Nc3ccccc3)cc2)C=C1 |  |  | 0.3
COc1ccc(Cn2cc(C3(O)C=CC(=O)C=C3)nn2)cc1 |  |  | 3
O=C1C=CC(O)(c2cn(-c3ccc4ncsc4c3)nn2)C=C1 |  |  | 3
CC(=O)OC[C@H]1O[C@@H](n2cc(C3(O)C=CC(=O)C=C3)nn2)[C@H](OC(C)=O)[C@@H](OC(C)=O)[C@H]1OC(C)=O |  |  | > 5
O=C1C=CC(O)(c2cn(CCC(=O)Nc3ccccc3)nn2)C=C1 |  |  | 7
O=C1C=CC(O)(c2cc3ccccc3n2S(=O)(=O)c2ccc(CCCO)cc2)C=C1 |  |  | 2
O=C1C=CC(O)(c2cc3ccccc3n2S(=O)(=O)c2ccc(CCC(=O)N3CCOCC3)cc2)C=C1 |  |  | 2
CN1CCN(C(=O)CCc2ccc(S(=O)(=O)n3c(C4(O)C=CC(=O)C=C4)cc4ccccc43)cc2)CC1 |  |  | 3
O=C1C=CC(O)(c2cc3ccccc3n2S(=O)(=O)c2ccc(CCCN3CCOCC3)cc2)C=C1 |  |  | 3
CN1CCN(CCCc2ccc(S(=O)(=O)n3c(C4(O)C=CC(=O)C=C4)cc4ccccc43)cc2)CC1 |  |  | 3
N=C(N)c1ccc(-n2cc(C3(O)C=CC(=O)C=C3)nn2)cc1 |  | > 50000 | > 5
Nc1nc(N)nc(-n2cc(C3(O)C=CC(=O)C=C3)nn2)n1 |  | > 50000 | > 8
Nc1nc(N)nc(NCCCNC(=O)CCc2ccc(S(=O)(=O)n3c(C4(O)C=CC(=O)C=C4)cc4ccccc43)cc2)n1 |  |  | 5.6
CC(=O)NCCc1ccc(S(=O)(=O)n2c(C3(O)C=CC(=O)C=C3)cc3ccccc32)cc1 |  |  | 3
COC(=O)CCc1ccc(S(=O)(=O)n2c(C3(O)C=CC(=O)C=C3)cc3ccccc32)cc1 |  |  | 2
CS(=O)(=O)c1ccc(S(=O)(=O)n2c(C3(O)C=CC(=O)C=C3)cc3ccccc32)cc1 |  |  | 2
O=C1C=CC(O)(c2cc3ccccc3n2S(=O)(=O)c2ccc(CCC(=O)O)cc2)C=C1 |  |  | 4.5
CCOC(=O)Nc1ccc(S(=O)(=O)n2c(C3(O)C=CC(=O)C=C3)cc3ccccc32)cc1 |  |  | 2
O=C1C=CC(O)(c2cc3cnccc3n2S(=O)(=O)c2ccccc2)C=C1 |  |  | 2
Cc1ccc(S(=O)(=O)n2c(C3(O)C=CC(=O)C=C3)cc3ccncc32)cc1 |  |  | 2
O=C1C=CC(O)(c2cc3ccc(F)cc3n2S(=O)(=O)c2ccccc2)C=C1 | 100 | 170 | 2
Oc1ccc(-c2nc3ccccc3s2)cc1 | > 50000 | > 50000 | 
